# Calls of active or inactive are those of the source. No cut-off for these calls is given here.
# Tests used:
# [1] = target: Telomerase reverse transcriptase (Homo sapiens) (UniProt O14746); experiment: Inhibition of telomerase in human HT-29 cells at 20 uM incubated for 48 hrs by TRAP assay; assay type: cell-based
# Procedure, shortened: (§1)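 Mycoplasma-tested PC3 or HT-29 cells in RPMI-1640/10% FBS were exposed to a final 20 μM for 48 h. Cells were lysed in CHAPS/glycerol Tris buffer (pH 7.5), and 5 μg extract protein was used for TS-primer elongation (30 min, 37 °C) followed by CX-primer/Taq PCR for 30 cycles. Products were run on 12% nondenaturing PAGE with SYBR Green I densitometry. Quadruplicate; mean ± SEM; t-test.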
# HT-29 = experiment: Effect on telomerase mRNA expression in human HT-29 cells at 20 uM incubated for 48 hrs by real-time RT-PCR analysis; assay type: ADME, cell-based; settings: ht-29, 48 h
# Procedure, shortened: (§2)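 PC3 and HT-29 cells were grown in RPMI-1640 with 10% FBS at 37 °C under 5% CO2, after mycoplasma testing. Cells were exposed to a final 20 μM for 48 h. hTERT mRNA was measured and normalized to 18S RNA, with standard curves from serial cDNA dilutions (1:40–1:320). Runs were done in quadruplicate; results are mean ± SEM, compared by Student's t-test.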
# PC-3 = experiment: Effect on telomerase mRNA expression in human PC3 cells at 20 uM incubated for 48 hrs by real-time RT-PCR analysis; assay type: ADME, cell-based; settings: pc-3, 48 h; procedure, shortened: as §2
# [2] = target: Telomerase reverse transcriptase (Homo sapiens) (UniProt O14746); experiment: Inhibition of telomerase in human PC3 cells at 20 uM incubated for 48 hrs by TRAP assay; assay type: cell-based; settings: PC-3; procedure, shortened: as §1
# Carbonic anhydrase 9 = Carbonic anhydrase 9 (Homo sapiens, UniProt Q16790); experiment: Inhibition of human CA9 pre-incubated for 15 mins by stopped flow CO2 hydrase assay
# Telomerase reverse transcriptase (Homo sapiens), sequence (O14746 whole entry): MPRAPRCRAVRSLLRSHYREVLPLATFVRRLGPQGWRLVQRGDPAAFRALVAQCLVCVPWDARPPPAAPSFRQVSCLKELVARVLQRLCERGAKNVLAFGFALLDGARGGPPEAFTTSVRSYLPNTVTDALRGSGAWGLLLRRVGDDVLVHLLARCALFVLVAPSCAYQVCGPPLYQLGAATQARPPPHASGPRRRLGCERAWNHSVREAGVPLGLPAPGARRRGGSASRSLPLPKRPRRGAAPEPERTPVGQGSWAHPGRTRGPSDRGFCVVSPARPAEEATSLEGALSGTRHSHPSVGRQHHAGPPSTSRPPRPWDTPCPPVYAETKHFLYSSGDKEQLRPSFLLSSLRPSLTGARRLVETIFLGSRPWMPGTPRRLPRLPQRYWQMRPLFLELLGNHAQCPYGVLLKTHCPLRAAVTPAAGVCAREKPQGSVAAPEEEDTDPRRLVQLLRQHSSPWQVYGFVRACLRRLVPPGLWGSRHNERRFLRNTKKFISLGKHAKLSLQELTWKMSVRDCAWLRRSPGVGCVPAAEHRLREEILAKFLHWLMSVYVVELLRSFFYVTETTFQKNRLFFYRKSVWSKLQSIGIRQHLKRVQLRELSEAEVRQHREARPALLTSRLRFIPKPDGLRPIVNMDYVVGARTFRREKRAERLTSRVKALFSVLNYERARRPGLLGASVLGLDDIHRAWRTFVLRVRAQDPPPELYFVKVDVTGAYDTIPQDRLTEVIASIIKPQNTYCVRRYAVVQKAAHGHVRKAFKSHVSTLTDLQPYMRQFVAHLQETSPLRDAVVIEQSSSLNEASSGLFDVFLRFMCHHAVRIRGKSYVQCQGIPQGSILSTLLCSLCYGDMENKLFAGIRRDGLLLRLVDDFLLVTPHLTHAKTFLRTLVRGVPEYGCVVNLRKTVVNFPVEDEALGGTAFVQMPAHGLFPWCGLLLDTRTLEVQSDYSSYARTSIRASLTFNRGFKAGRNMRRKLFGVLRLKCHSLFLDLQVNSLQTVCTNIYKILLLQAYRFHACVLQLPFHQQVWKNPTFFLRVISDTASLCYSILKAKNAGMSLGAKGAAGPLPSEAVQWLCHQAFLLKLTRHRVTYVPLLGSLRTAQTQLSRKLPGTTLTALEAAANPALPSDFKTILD
SMILES,inhibition [1],inhibition [2],Ki (Carbonic anhydrase 9) [nM],Activity (HT-29),Activity (PC-3)
Cc1cn([C@H]2C[C@H](n3cc(C[Se]c4ccc(NC(=S)Nc5cccc(S(N)(=O)=O)c5)cc4)nn3)[C@@H](CO)O2)c(=O)[nH]c1=O,Active,Active,–,Non-Toxic,Non-Toxic
Cc1cn([C@H]2C[C@H](n3cc(CNC(=O)c4ccc(S(N)(=O)=O)cc4)nn3)[C@@H](CO)O2)c(=O)[nH]c1=O,inactive,inactive,–,Non-Toxic,Non-Toxic
Cc1cn([C@H]2C[C@H](n3cc(COC(=O)c4ccc(Cl)c(S(N)(=O)=O)c4)nn3)[C@@H](CO)O2)c(=O)[nH]c1=O,–,–,240,–,–

# The next lines start with results.
inhibition [1],inhibition [2],Ki (Carbonic anhydrase 9) [nM],SMILES,Activity (HT-29),Activity (PC-3)
inactive,inactive,–,Cc1cn([C@H]2C[C@H](n3cc(COC(=O)c4ccc(S(N)(=O)=O)cc4)nn3)[C@@H](CO)O2)c(=O)[nH]c1=O,Non-Toxic,Non-Toxic
Active,Active,–,Cc1cn([C@H]2C[C@H](n3cc(COc4ccc(S(N)(=O)=O)cc4)nn3)[C@@H](CO)O2)c(=O)[nH]c1=O,Non-Toxic,Non-Toxic
